Data set [1] relates to Oryctolagus cuniculus. The data set is described as follows: Pyrogenic activity in New Zealand albino rabbit assessed as change in maximum body temperature at 100 nmol/kg, sc using liposomal formulation measured at 30 mins time intervals for 9 to 24 hrs (reference value: 0.2 degC). In kind it is toxicity, organism-based. To be noted: in vivo. In a few lines: (§1)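 Standard rabbit pyrogenicity test, three animals per group, iv or modified sc application of free (micellar) or liposomal formulations. Maximum temperature rise (+ΔTmax) summed per group; sum below 1.1 °C classed as nonpyrogenic. Temperature followed a further 24 h for delayed pyrogenicity.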

Data set [2] concerns the target NACHT, LRR and PYD domains-containing protein 3 (Homo sapiens, UniProt Q96P20). Briefly: Agonist activity at NLRP3 in human […] cells assessed as induction of LPS-induced IL-1beta secretion by HEK-Blue reporter cell based assay. Put shortly:
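THP1-Null cells stimulated with compounds; mature IL-1β released is detected with HEK-Blue IL-1β cells through SEAP reporter activity in the supernatant, read colorimetrically with QUANTI-Blue. ATP serves as positive standard. Untreated HEK-Blue IL-1β cells serve as negative control; comparison by ANOVA with Dunnett's test.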

In a further data set the test system is Mus musculus. Briefly: Immuno-stimulatory activity in ICR mouse assessed as induction of GM-progenitor cell proliferation in serum at […], sc using liposomal formulation measured after 6 hrs. It counts as functional, organism-based. In a few lines:
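Female ICR mice, 3 months old, four per group, given liposomal preparations sc at 100 nmol per dose in 200 μL. Serum collected 6 h later and added to cultured granulocyte–monocyte progenitors. GM-CFU colonies counted, with serum-free cells as baseline. Dunnett's test is used versus the infusion-solution control.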

Data set [3] concerns Oryctolagus cuniculus. The data set is described as follows: Toxicity in New Zealand albino rabbit assessed as necrosis at site of application at 100 nmol/kg, sc using liposomal formulation measured up to 2 months post dose. In kind it is organism-based. As to conditions: in vivo.
Data set [4] has as its target Nucleotide-binding oligomerization domain-containing protein 2 (Homo sapiens) (UniProt Q9HC29). The data set is described as follows: Agonist activity at human NOD2 receptor expressed in mouse Raw-Blue reporter cells at 10 uM after 48 hrs in presence of gefitinib by SEAP reporter gene assay. In kind it is cell-based. On the technique in general: A reporter such as luciferase makes a cellular process visible.

The subject of data set [5] is Oryctolagus cuniculus. The data set is described as follows: Toxicity in New Zealand albino rabbit assessed as skin irritation at 100 nmol/kg, sc using liposomal formulation measured up to 2 months post dose. It counts as organism-based. To be noted: in vivo.
The subject of data set [6] is Oryctolagus cuniculus. The data set is described as follows: Toxicity in Chinchilla rabbit assessed as skin irritation at 100 nmol/kg, iv using micellar formulation measured up to 2 months post dose. It counts as organism-based. As to conditions: in vivo.
The subject of data set [7] is Oryctolagus cuniculus. The data set is described as follows: Toxicity in Chinchilla rabbit assessed as weight loss at 100 nmol/kg, iv using micellar formulation measured up to 2 months post dose. As to conditions: in vivo. It counts as organism-based.
Data set [8] has as its target Nucleotide-binding oligomerization domain-containing protein 2 (Homo sapiens) (UniProt Q9HC29). The data set is described as follows: Agonist activity at human NOD2 receptor expressed in mouse Raw-Blue reporter cells at 10 uM after 48 hrs by SEAP reporter gene assay. It counts as cell-based. In a few lines:
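RAW 264.7-derived RAW-Blue cells carrying an NF-κB/AP-1-inducible SEAP reporter, exposed to compounds at 10 μM for 48 h. Colorimetric SEAP read-out at 650 nm. MDP serves as positive control. ANOVA with Dunnett's test versus untreated cells and versus MDP.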

In data set [9] the test system is Oryctolagus cuniculus. The data set is described as follows: Toxicity in New Zealand albino rabbit assessed as weight loss at 100 nmol/kg, sc using liposomal formulation measured up to 2 months post dose. It counts as organism-based. As to conditions: in vivo.
For data set [10], the target named is Nucleotide-binding oligomerization domain-containing protein 2 (Homo sapiens) (UniProt Q9HC29). The data set is described as follows: Agonist activity at human NOD2 receptor expressed in mouse Raw-Blue reporter cells at 10 uM after 24 hrs in presence of GSK717 by SEAP reporter gene assay.
The subject of data set [11] is Oryctolagus cuniculus. The data set is described as follows: Toxicity in Chinchilla rabbit assessed as behavioral changes at 100 nmol/kg, iv using micellar formulation measured up to 2 months post dose. It counts as organism-based. As to conditions: in vivo.
Data set [12] has as its system Oryctolagus cuniculus. Briefly: Toxicity in Chinchilla rabbit assessed as necrosis at site of application at 100 nmol/kg, iv using micellar formulation measured up to 2 months post dose. In kind it is organism-based. As to conditions: in vivo.
Data set [13] addresses T1, Nucleotide-binding oligomerization domain-containing protein 1 (Homo sapiens) (UniProt Q9Y239).
T1 sequence (whole entry): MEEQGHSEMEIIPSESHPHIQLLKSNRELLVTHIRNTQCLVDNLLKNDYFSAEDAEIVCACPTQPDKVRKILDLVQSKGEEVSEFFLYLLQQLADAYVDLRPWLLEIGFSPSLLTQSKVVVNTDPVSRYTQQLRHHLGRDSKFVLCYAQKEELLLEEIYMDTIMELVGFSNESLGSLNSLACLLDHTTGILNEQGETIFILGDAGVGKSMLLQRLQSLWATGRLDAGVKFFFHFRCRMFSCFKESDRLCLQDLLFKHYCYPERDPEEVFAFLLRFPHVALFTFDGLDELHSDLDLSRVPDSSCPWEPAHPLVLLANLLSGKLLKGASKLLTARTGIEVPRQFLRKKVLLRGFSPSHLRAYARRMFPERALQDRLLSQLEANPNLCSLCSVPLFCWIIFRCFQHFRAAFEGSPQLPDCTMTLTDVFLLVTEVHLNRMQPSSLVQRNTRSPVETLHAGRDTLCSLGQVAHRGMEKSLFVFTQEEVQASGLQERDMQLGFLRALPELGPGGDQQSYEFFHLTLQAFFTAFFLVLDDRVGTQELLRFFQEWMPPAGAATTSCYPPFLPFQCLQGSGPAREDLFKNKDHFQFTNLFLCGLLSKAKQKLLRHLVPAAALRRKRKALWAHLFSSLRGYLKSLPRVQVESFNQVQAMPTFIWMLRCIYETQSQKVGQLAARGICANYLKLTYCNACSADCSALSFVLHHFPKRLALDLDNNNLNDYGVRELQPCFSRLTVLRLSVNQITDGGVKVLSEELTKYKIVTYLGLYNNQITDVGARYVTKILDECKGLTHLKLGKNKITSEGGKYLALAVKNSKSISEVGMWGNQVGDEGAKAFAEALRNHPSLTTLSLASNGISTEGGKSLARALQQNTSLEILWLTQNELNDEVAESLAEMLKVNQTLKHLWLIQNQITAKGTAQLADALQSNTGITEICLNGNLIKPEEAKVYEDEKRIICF
Briefly: Agonist activity at human NOD1 receptor expressed in HEK-Blue reporter cells at 10 uM after 48 hrs by SEAP reporter gene assay. In kind it is cell-based. In a few lines:
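HEK293 cells cotransfected with human NOD1 and an NF-κB/AP-1-inducible SEAP reporter, exposed to compounds at 10 μM for 48 h. SEAP is read at 650 nm with QUANTI-Blue. Diaminopimelic acid derivatives serve as NOD1 positive controls. Dunnett's test is used versus untreated cells.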

The test system of data set [14] is Oryctolagus cuniculus. Briefly: Toxicity in New Zealand albino rabbit assessed as behavioral changes at 100 nmol/kg, sc using liposomal formulation measured up to 2 months post dose. To be noted: in vivo. In kind it is organism-based.
The subject of data set [15] is Oryctolagus cuniculus. The data set is described as follows: Pyrogenic activity in Chinchilla rabbit assessed as change in maximum body temperature at 100 nmol/kg, iv using micellar foemulation measured at 30 mins time intervals. In kind it is toxicity, organism-based. As to conditions: in vivo, 0.5 h. In a few lines:
as §1

The source made the active and inactive calls. No cut-off for these calls is given here.

Chain of NACHT, LRR and PYD domains-containing protein 3 (Q96P20 whole entry, the tested form may be a part): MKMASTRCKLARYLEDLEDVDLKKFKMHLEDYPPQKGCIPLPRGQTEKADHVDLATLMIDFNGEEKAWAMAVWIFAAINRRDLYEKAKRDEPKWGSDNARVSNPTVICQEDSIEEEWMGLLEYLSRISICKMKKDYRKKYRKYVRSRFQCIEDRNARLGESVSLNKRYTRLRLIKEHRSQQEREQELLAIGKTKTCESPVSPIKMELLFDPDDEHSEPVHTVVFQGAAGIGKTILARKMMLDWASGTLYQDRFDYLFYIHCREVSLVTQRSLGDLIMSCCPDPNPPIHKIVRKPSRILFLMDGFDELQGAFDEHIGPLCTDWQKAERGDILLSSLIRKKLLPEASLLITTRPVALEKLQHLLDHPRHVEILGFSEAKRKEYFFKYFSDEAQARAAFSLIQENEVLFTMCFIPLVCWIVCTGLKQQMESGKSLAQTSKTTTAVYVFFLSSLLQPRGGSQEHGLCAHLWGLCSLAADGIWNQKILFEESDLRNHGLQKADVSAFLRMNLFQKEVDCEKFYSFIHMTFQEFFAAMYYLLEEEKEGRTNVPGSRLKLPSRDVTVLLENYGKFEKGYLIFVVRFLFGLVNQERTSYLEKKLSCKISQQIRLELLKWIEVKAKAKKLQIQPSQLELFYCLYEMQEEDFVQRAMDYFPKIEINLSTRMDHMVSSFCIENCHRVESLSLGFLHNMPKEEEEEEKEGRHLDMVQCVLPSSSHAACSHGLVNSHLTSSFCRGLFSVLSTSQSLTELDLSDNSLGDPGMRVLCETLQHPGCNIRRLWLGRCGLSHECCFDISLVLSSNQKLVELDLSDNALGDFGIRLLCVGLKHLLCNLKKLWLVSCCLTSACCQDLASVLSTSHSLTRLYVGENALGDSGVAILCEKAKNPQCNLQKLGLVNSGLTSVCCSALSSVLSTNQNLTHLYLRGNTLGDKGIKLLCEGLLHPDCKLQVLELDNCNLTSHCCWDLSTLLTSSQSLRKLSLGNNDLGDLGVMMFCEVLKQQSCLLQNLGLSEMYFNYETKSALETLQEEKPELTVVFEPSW
Chain of Nucleotide-binding oligomerization domain-containing protein 2 (Homo sapiens) (Q9HC29 whole entry, the tested form may be a part): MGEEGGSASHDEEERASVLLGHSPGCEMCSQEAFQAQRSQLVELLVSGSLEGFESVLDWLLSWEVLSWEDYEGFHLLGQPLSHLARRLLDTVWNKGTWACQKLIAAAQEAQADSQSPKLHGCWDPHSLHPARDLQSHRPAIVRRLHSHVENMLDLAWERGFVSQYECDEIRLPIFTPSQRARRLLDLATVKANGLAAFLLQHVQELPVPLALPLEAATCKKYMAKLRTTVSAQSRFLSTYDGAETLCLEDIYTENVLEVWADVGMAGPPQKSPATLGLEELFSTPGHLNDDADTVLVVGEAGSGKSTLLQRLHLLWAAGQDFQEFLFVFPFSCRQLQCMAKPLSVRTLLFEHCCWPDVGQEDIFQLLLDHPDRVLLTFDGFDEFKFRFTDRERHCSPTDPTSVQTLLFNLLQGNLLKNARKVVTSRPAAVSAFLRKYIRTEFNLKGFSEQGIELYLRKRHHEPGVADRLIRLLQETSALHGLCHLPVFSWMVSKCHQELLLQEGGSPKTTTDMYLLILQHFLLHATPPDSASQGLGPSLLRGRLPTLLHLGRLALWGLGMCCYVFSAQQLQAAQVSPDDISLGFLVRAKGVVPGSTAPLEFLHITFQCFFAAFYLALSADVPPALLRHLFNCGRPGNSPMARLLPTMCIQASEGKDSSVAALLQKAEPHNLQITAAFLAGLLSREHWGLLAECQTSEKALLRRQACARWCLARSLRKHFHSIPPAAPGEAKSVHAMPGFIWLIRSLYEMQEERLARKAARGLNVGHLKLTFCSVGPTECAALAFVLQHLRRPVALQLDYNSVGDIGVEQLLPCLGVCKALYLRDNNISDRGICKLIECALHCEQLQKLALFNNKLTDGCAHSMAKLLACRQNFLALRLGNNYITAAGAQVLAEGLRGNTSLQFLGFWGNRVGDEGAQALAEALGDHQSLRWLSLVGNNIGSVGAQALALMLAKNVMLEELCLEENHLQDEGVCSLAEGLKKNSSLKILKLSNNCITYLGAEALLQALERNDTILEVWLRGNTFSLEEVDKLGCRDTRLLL

For `CCCCCCCCCCCCCCCCCC(=O)N[C@H]1[C@H](O[C@H]2[C@H](OCC(=O)N[C@@H](CC)C(=O)N[C@H](CCC(=O)O)C(N)=O)[C@@H](NC(C)=O)C(O)O[C@@H]2CO)O[C@H](CO)[C@@H](O)[C@@H]1O` (stereo partly specified), the deltaT in the data set on Oryctolagus cuniculus [1] amounted to 0.4 °C; in the data set on Oryctolagus cuniculus [15], 0.5 °C. Besides, the Activity entry in data set [2] is “Active”; with Oryctolagus cuniculus [3] it was “Non-Toxic”; with Oryctolagus cuniculus [5], “Non-Toxic”; with Oryctolagus cuniculus [6], “Non-Toxic”; with Oryctolagus cuniculus [7] it was “Non-Toxic”; in the data set on Oryctolagus cuniculus [9] it was “Non-Toxic”. The Activity entry in the data set with Oryctolagus cuniculus [11], in the data set on Oryctolagus cuniculus [12] and in the data set with Oryctolagus cuniculus [14] was “Non-Toxic” each time. Besides, the outcome (in the data set on Mus musculus; in data set [8]) was Active. For the same compound, the result in data set [4], in data set [10] and in [13] was inactive.
In the case of `C[C@H](NC(=O)[C@@H](C)O[C@H]1[C@H](O)[C@@H](CO)OC(O)[C@@H]1NC(=O)CO)C(=O)N[C@H](CCC(=O)O)C(N)=O` (stereo partly specified), the result in [8] was Active.
As to `CCCCCCCCCCCCCCCCCC(=O)NCCCC[C@H](NC(=O)CC[C@@H](NC(=O)[C@H](CC)NC(=O)CO[C@H]1[C@H](O[C@@H]2O[C@H](CO)[C@@H](O)[C@H](O)[C@H]2NC(C)=O)[C@@H](CO)OC(O)[C@@H]1NC(C)=O)C(N)=O)C(=O)O` (stereo partly specified), the deltaT stood at 0.4 °C with Oryctolagus cuniculus [1] and 0.5 °C in the data set on Oryctolagus cuniculus [15]. The Activity entry in data set [2] is listed as “Active”; in the data set with Oryctolagus cuniculus [3], “Non-Toxic”; in the data set with Oryctolagus cuniculus [5], “Non-Toxic”; with Oryctolagus cuniculus [6], “Non-Toxic”; with Oryctolagus cuniculus [7] it was “Non-Toxic”; in the data set with Oryctolagus cuniculus [9], “Non-Toxic”. For the same compound, the Activity result in the data set on Oryctolagus cuniculus [11], in the data set with Oryctolagus cuniculus [12] and with Oryctolagus cuniculus [14] was “Non-Toxic” each time. Further, the outcome (in the data set with Mus musculus; in [8]) was Active. Further, the result in data set [4], in data set [10] and in [13] was inactive.
With `CCCCCCCCCCCCCCCCCC(=O)NCCCC[C@H](NC(=O)CC[C@@H](NC(=O)[C@H](CC)NC(=O)CO[C@H]1[C@H](O)[C@@H](CO)OC(O)[C@@H]1NC(C)=O)C(N)=O)C(=O)O` (stereo partly specified), the deltaT was determined as 0.5 °C in the data set on Oryctolagus cuniculus [1] and 0.4 °C in the data set with Oryctolagus cuniculus [15]. In addition, the Activity result is “Active” in data set [2]; “Non-Toxic” in the data set with Oryctolagus cuniculus [3]; “Non-Toxic” in the data set on Oryctolagus cuniculus [5]; “Non-Toxic” with Oryctolagus cuniculus [6]; “Non-Toxic” in the data set on Oryctolagus cuniculus [7]; “Non-Toxic” with Oryctolagus cuniculus [9]. In addition, the Activity result in the data set with Oryctolagus cuniculus [11], in the data set on Oryctolagus cuniculus [12] and with Oryctolagus cuniculus [14] was “Non-Toxic” throughout. Besides, the result (with Mus musculus; in data set [8]) was Active. For the same compound, the result in data set [4], in [10] and in [13] was inactive.
For the compound `CCCCCCCCCCCCCCC(CCCCCCCCCCCCCC)C(=O)OC[C@H]1OC(O)[C@H](NC(C)=O)[C@@H](OCC(=O)N[C@@H](CC)C(=O)N[C@H](CCC(=O)O)C(N)=O)[C@@H]1O` (stereo partly specified), the deltaT in the data set with Oryctolagus cuniculus [1] amounted to 0.5 °C; in the data set on Oryctolagus cuniculus [15], 0.6 °C. Besides, the Activity result in data set [2] is reported as “Active”; in the data set with Oryctolagus cuniculus [3] it was “Non-Toxic”; in the data set with Oryctolagus cuniculus [5], “Non-Toxic”; with Oryctolagus cuniculus [6] it was “Non-Toxic”; in the data set with Oryctolagus cuniculus [7], “Non-Toxic”; in the data set on Oryctolagus cuniculus [9] it was “Non-Toxic”. The Activity entry in the data set on Oryctolagus cuniculus [11], in the data set on Oryctolagus cuniculus [12] and with Oryctolagus cuniculus [14] was “Non-Toxic” throughout. In addition, the outcome (with Mus musculus; in data set [8]) was Active. Also, the result in data set [4], in data set [10] and in data set [13] was inactive.
For `CCCCCCCCCCCCCCC(CCCCCCCCCCCCCC)C(=O)NCCCC[C@H](NC(=O)CC[C@@H](NC(=O)[C@H](CC)NC(=O)CO[C@H]1[C@H](O[C@@H]2O[C@H](CO)[C@@H](O)[C@H](O)[C@H]2NC(C)=O)[C@@H](CO)OC(O)[C@@H]1NC(C)=O)C(N)=O)C(=O)O` (stereo partly specified), the deltaT was determined as 0.5 °C with Oryctolagus cuniculus [1] and 0.4 °C in the data set with Oryctolagus cuniculus [15]. The Activity entry in [2] was “Active”; in the data set with Oryctolagus cuniculus [3], “Non-Toxic”; in the data set with Oryctolagus cuniculus [5], “Non-Toxic”; with Oryctolagus cuniculus [6], “Non-Toxic”; in the data set on Oryctolagus cuniculus [7], “Non-Toxic”; in the data set with Oryctolagus cuniculus [9], “Non-Toxic”. For the same compound, the Activity entry in the data set on Oryctolagus cuniculus [11], with Oryctolagus cuniculus [12] and with Oryctolagus cuniculus [14] was “Non-Toxic” in each case. Further, the outcome (in the data set on Mus musculus; in data set [8]) was Active. Moreover, the outcome in data set [4], in data set [10] and in data set [13] was inactive.
For `CCCCCCCCCCCCCCCCCC(=O)OC[C@H]1OC(O)[C@H](NC(C)=O)[C@@H](O[C@H](C)C(=O)N[C@@H](C)C(=O)N[C@H](CCC(=O)O)C(N)=O)[C@@H]1O` (stereo partly specified), the result in [4] and in [10] was inactive. For the same compound, the outcome in [8] was Active.
`Nc1ncnc2c1ncn2[C@@H]1O[C@H](COP(=O)(O)OP(=O)(O)OP(=O)(O)O)[C@@H](O)[C@H]1O` [ADENOSINE TRIPHOSPHATE]: in data set [2], the result was Active.
As to `C[C@H](N)C(=O)N[C@H](CCC(=O)NC12CC3CC(CC(C3)C1)C2)C(N)=O`, in data set [8], the outcome was inactive.

Values taken from ChEMBL document CHEMBL4024746, “Nonpyrogenic Molecular Adjuvants Based on norAbu-Muramyldipeptide and norAbu-Glucosaminyl Muramyldipeptide: Synthesis, Molecular Mechanisms of Action, and Biological Activities in Vitro and in Vivo” (J Med Chem, 2017).
